Bioassay records deposited in PubChem BioAssay by Broad Institute.
Shown are actives, neighbours in structure and some others; about 1.4% of the full set was active somewhere.
STK33 kinase inh – inhibitors of purified STK33 kinase, primary screen, biochemical, ADP-Glo luminescence, homogeneous, cell-free; Serine/threonine-protein kinase 33 (Homo sapiens), Q9BYT3; MBP phosphorylation; inhibition, % at 10 µM; 320,000 tested, 0.073% active; AID 2661, 2010;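 active = inhibition at or above 25%, using the most active replicate where run in duplicate; inactive = inhibition below 25%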
Env fusion inh – inhibitors of HIV-1 Env-driven cell-cell fusion, primary screen, HeLa-JRFL effector, CEM21 target cells, luciferase. 360,000 tested, 1.1% active. inhibition, % at 12.3 µM;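 active = mean replicate inhibition score of at least 50 and every replicate individually at or above 50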;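 note: 0% = plate neutral controls and 100% = maraviroc near 300 nM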
CDK5 inh – inhibitors of human CDK5/p35 kinase, primary screen, biochemical, single concentration; 330,000 tested, 0.01% active; Cyclin-dependent kinase 5 (Homo sapiens) + Cyclin-dependent kinase 5 activator 1 (Homo …; Recombinant CDK5/p35, ADP-Glo luminescence, 60 min; AID 488839, 2010; inhibition, % at 10 µM;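 active = highest replicate inhibition of at least 50% and at least 75% of replicates reaching 50%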;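 note: plate controls were DMSO neutral control for no effect and GW8510 at 10 µM for full effect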
Target sequence (Q00535 whole entry, looked up): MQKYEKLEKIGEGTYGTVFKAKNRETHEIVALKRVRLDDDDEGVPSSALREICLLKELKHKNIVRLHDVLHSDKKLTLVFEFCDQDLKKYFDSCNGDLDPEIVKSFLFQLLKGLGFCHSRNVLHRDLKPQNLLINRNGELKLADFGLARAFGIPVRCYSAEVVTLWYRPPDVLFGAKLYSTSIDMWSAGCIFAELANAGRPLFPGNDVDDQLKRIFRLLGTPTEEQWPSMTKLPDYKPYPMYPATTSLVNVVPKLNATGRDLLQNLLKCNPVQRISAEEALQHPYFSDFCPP
Target sequence (Q15078 whole entry, looked up): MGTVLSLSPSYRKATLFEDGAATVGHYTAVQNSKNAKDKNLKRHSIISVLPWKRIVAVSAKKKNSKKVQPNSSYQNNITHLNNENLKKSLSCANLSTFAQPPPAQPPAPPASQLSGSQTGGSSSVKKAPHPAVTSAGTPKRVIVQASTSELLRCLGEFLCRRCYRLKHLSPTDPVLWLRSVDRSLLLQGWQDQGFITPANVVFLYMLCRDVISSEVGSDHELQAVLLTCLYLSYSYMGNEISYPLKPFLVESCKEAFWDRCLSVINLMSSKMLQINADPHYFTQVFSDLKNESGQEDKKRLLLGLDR
INS-1E GSIS act – GLuc luminescence reporter in INS-1E cells, primary screen for activators of glucose-dependent secretion of insulin | INS-1E GLuc reporter insulin secretion, 2-3 h | activation, % at 16.6 µM | 370,000 tested, 0.61% active | AID 743287, 2014;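 active = lowest replicate activation of at least 40%, so every replicate reaches that level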;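 note: 0% = median of neutral control wells and 100% = median of IBMX positive control wells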
GSK3beta inhib – human GSK3beta kinase inhibitors, primary screen, biochemical, cell-free homogeneous, HTS. Glycogen synthase kinase-3 beta (Homo sapiens), P49841. activity score (negative = inhibition), % at 10 µM. GST-GSK3beta kinase, ADP-Glo luminescence, 60 min; hits give low values. 300,000 tested, 0.038% active;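 active = more than half of replicate wells score below -50%, meaning over 50% inhibition versus plate controls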;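 note: 0% = median DMSO wells and -100% = median GW8510 positive control wells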
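Test system – GST-tagged human GSK3beta kinase, cell-free · Incubation – 60 min enzyme reaction, room temperature · Signal – ADP-Glo luminescence · Also added – peptide substrate and ATP at 25 µM · Controls – DMSO neutral wells and GW8510 at 20 µM as positive · Buffer or medium – Tris/MgCl2 kinase buffer · Measure – Luminescence-derived activity versus plate DMSO and GW8510 wells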
GSK3A inh – blockers of GSK3A enzyme activity – biochemical, luminescence, cell-free homogeneous, HTS, primary screen | GSK-3 alpha kinase, ADP-Glo luminescence, 60 min | 320,000 tested, 0.1% active | AID 2650, 2010 | inhibition, % at 10 µM;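 active = more than half of replicates show inhibition above 20%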;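 note: GST-tagged GSK-3 alpha with peptide substrate and 25 µM ATP; 0% = DMSO neutral wells and 100% = GW8510 positive control wells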
* hit, by the source's call; [ ] = dose if it differs, or a comment.

`O=C(NCC(=O)N(Cc1cccs1)C(C(=O)NC1CCCCC1)c1ccco1)c1ccco1` (configuration not stated) gave STK33 kinase inh 0, CDK5 inh -1, INS-1E GSIS act -1, GSK3beta inhib 6 and GSK3A inh 0.
For CCOC(=O)Cn1c(S(=O)(=O)Cc2cccc(F)c2)nc(-c2ccccc2)c1-c1ccccc1 the results were STK33 kinase inh 0, Env fusion inh 87*, CDK5 inh 4, INS-1E GSIS act -2, GSK3beta inhib 7 and GSK3A inh -2.
CCCc1cnc(Nc2nc(C(N)Cc3ccc(OC)cc3)cs2)nc1 (configuration not stated) was read as Env fusion inh -48.
COC(=O)c1cc(NC(=O)C2COc3ccccc3O2)cc(C(=O)OC)c1 (configuration not stated) was read as STK33 kinase inh 29*, Env fusion inh -22, CDK5 inh 0, GSK3beta inhib 3 and GSK3A inh -2.
For COc1ccc(S(=O)(=O)CCc2nnc(NC(=O)c3cccs3)s2)cc1 the results were STK33 kinase inh 0, Env fusion inh -63, CDK5 inh 0, GSK3beta inhib -2 and GSK3A inh -2.
`Cc1ccc(O)c(C2=NOC(O)(C(F)(F)F)C2)c1` (configuration not stated) gave STK33 kinase inh -3, CDK5 inh 0, INS-1E GSIS act 52*, GSK3beta inhib 1 and GSK3A inh -4.
For O=C(CC(NC(=O)c1ccccc1)c1ccccc1)NCc1ccccc1 (configuration not stated) the results were STK33 kinase inh -3, Env fusion inh 5, CDK5 inh 3, INS-1E GSIS act -1 and GSK3A inh -2.
Screening O=C(Nc1ccc(F)cc1)N1C[C@@H]2N[C@H](C1)C2c1ccc(/C=C/c2ccccc2)cc1 (some centres not stated) returned INS-1E GSIS act -17.
`c1ccc(Oc2ccccc2-c2cc(NCCc3cccnc3)n3nccc3n2)cc1` gave Env fusion inh 0 and INS-1E GSIS act 53*.
Screening Cc1nc(C(=O)Nc2ccc(Cl)cc2)sc1C1(C)CC(c2cccc([N+](=O)[O-])c2)=NO1 (configuration not stated) returned STK33 kinase inh -1, Env fusion inh 55*, CDK5 inh -3, INS-1E GSIS act 7, GSK3beta inhib 2 and GSK3A inh -3.
`CCCOc1ccc(Cn2cnc3ccccc32)cc1` gave STK33 kinase inh 0, Env fusion inh 60*, CDK5 inh 2, INS-1E GSIS act -51 and GSK3A inh -2.
CC1CN(c2nc3ccccc3nc2C(C#N)C(=O)OC2CCCCC2)CC(C)O1 (configuration not stated) was read as STK33 kinase inh -1, Env fusion inh 59*, CDK5 inh -2, GSK3beta inhib 1 and GSK3A inh -1.
Screening CCC(=O)Nc1ccc2c(c1)OC[C@@H](C)N(Cc1cccnc1)C[C@@H](C)[C@H](OC)CN(C)C2=O returned INS-1E GSIS act -6.
`COc1cc(-c2cc(=O)c3c(O)c(OC)c(OC)c(O)c3o2)ccc1O` gave STK33 kinase inh 46*, CDK5 inh 5, INS-1E GSIS act 32, GSK3beta inhib -26 and GSK3A inh 42.
`COc1ccc(C(C(=O)NC(C)(C)C)N(C[C@H]2CC[C@@H]([C@@H]3CC[C@H](CO)O3)O2)C(=O)c2ccccc2)cc1` (some centres not stated) gave Env fusion inh 62*, CDK5 inh -2 and INS-1E GSIS act 3.
For CCN(CC)c1ccc(NC(=O)Nc2ccccc2)cc1 the results were STK33 kinase inh -1, Env fusion inh -161, CDK5 inh 2, INS-1E GSIS act 5, GSK3beta inhib 1 and GSK3A inh 1.
CCOC(=O)c1cccc(Nc2ncnc3ccc(C)cc23)c1 was read as STK33 kinase inh 2, CDK5 inh 0, INS-1E GSIS act -15, GSK3beta inhib 1 and GSK3A inh 1.
C[C@@H]1CN([C@@H](C)CO)C(=O)c2cccc(NS(=O)(=O)c3ccccc3)c2O[C@@H]1CN(C)Cc1ccc(Cl)c(Cl)c1 was read as Env fusion inh 73*[16.7 µM] and INS-1E GSIS act -9.
COC(=O)c1ccc(CNC(=O)CCc2c[nH]c3ccccc23)cc1 was read as STK33 kinase inh -2, Env fusion inh -7, CDK5 inh -1, INS-1E GSIS act 50*, GSK3beta inhib -3 and GSK3A inh 1.
Screening O=C(C[C@@H]1CC[C@H]2[C@@H](COC[C@@H](O)CN2C(=O)c2ccccc2F)O1)NCc1ccccc1 returned INS-1E GSIS act 8.
For O=C(C[C@H]1CC[C@@H]2[C@H](COC[C@@H](O)CN2Cc2ccc3c(c2)OCO3)O1)N1CCOCC1 the results were INS-1E GSIS act 21.
`CCCCN(CCCNC(=S)NCCCc1cnc[nH]1)c1ccc(Br)cn1` gave Env fusion inh -13 and INS-1E GSIS act 72*.
CCS(=O)(=O)N1[C@@H](CO)[C@@H](c2ccccc2)C12CN(C(=O)C1CCCCC1)C2 was read as INS-1E GSIS act 0.
COc1cc(S(=O)(=O)NCc2ccncc2)ccc1Br was read as STK33 kinase inh -1, Env fusion inh 65*, CDK5 inh 4, INS-1E GSIS act -26, GSK3beta inhib 0 and GSK3A inh -2.
`CC1=CC2=NC(=O)/C(=C/c3cccn3Cc3ccccc3)C(=N)N2O1` gave STK33 kinase inh 0, Env fusion inh 19, CDK5 inh 0, INS-1E GSIS act 12, GSK3beta inhib -4 and GSK3A inh 1.
For Nc1nc(NCCOCCO)nc(NCc2ccccc2)c1[N+](=O)[O-] the results were STK33 kinase inh 2, Env fusion inh -2, CDK5 inh 2, INS-1E GSIS act 10, GSK3beta inhib -20 and GSK3A inh 46.
CCOC(=O)Cn1c(S(=O)(=O)Cc2ccc(F)cc2)nc(-c2ccccc2)c1-c1ccccc1 was read as STK33 kinase inh -1, Env fusion inh -4, CDK5 inh 0, GSK3beta inhib 0 and GSK3A inh -5.
